# Data reported in ChEMBL document CHEMBL1641440, “Virtual screening based identification of novel small-molecule inhibitors targeted to the HIV-1 capsid” (Bioorg Med Chem, 2011).
# Activity calls are given as the source filed them. The calls are words filed in the database; no cut-off is given here.
# How the values were obtained:
# [1] = system: MT2; test: Cytotoxicity against human MT2 cells after 4 days by XTT assay; assay type: cell-based; settings: mt2, 96 h
# Method in brief: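 XTT assay run in parallel with the MT-2 antiviral assay, with medium in place of virus. Graded compound added to an equal volume of MT-2 cells (1 × 10^5 cells/mL), 37 °C for 4 days. Formazan read at 450 nm (reference 620 nm) 4 h after XTT addition; CC50 = concentration giving 50% cytotoxicity.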
# [2] = system: Human immunodeficiency virus 1; test: Antiviral activity against HIV1 3B infected in human MT2 cells assessed as inhibition of viral p24 antigen production after 4 days by ELISA; assay type: functional, organism-based; settings: Human immunodeficiency virus 1, 3B, MT2, 96 h
# Method in brief: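 MT-2 cells (1 × 10^4) infected with HIV-1 IIIB at 100 TCID50 (0.01 MOI) in RPMI 1640/10% FBS with graded inhibitor concentrations overnight; medium then replaced with fresh medium containing freshly prepared compound. On day 4 supernatant mixed 1:1 with 5% Triton X-100 and p24 measured by ELISA; IC50 = concentration giving 50% reduction in p24 production. Mean ± SD.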
# [3] = system: Human immunodeficiency virus 1; settings: 3B, MT2, 1 ug/mL
# [4] = system: Human immunodeficiency virus 1; test: Antiviral activity against protease-resistant HIV1 RF/L-323-12-3 infected in human MT2 cells assessed as inhibition of viral p24 antigen production after 4 days by ELISA; assay type: functional, organism-based; settings: Human immunodeficiency virus 1, RF/L-323-12-3, MT2, 96 h
# Method in brief: (§1)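 MT-2 cells (1 × 10^4) were infected at 100 TCID50 (0.01 MOI) in RPMI 1640 with 10% FBS, with or without graded inhibitor concentrations, overnight. Medium was then replaced with fresh inhibitor-containing medium. On day 4, supernatant was mixed 1:1 with 5% Triton X-100 and p24 was measured by ELISA. IC50 is the concentration giving 50% reduction in p24.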
# [5] = system: Human immunodeficiency virus 1; test: Antiviral activity against primary HIV1 isolate 92US657 infected in human PBMC assessed as inhibition of viral p24 antigen production after 7 days by ELISA; settings: Human immunodeficiency virus 1, isolate 92US657, 168 h
# [6] = system: Human immunodeficiency virus 1; test: Antiviral activity against HIV1 89.6 infected in human PBMC assessed as inhibition of viral p24 antigen production after 4 days by ELISA; assay type: functional, organism-based; settings: Human immunodeficiency virus 1, 89.6, 96 h
# [7] = system: Human immunodeficiency virus 1; test: Antiviral activity against HIV1 MN infected in human MT2 cells assessed as inhibition of viral p24 antigen production after 4 days by ELISA; assay type: functional, organism-based; settings: Human immunodeficiency virus 1, MN, MT2, 96 h; method in brief: as §1
# [8] = target: Structural capsid protein (Human immunodeficiency virus 1) (UniProt Q76129); test: Binding affinity to HIV1 capsid protein assessed as decrease in formation of mature-like particles after 30 mins by electron microscopy
# Structural capsid protein (Human immunodeficiency virus 1), sequence (Q76129 as listed by the source): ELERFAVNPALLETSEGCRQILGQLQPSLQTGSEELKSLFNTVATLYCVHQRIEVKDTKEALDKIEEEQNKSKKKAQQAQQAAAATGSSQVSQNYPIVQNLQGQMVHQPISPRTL
# Method in brief: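 Purified CA at 50 μM in Na2HPO4 buffer pH 8.0, without RNA, was incubated with inhibitor at 0.5 to 5 molar equivalents for 30 min at 4 °C. It was then dialysed overnight at 4 °C in the same buffer plus 100 mM NaCl. Samples were spotted on poly-L-lysine-treated grids, negatively stained with uranyl acetate and imaged by EM at 80 kV for tube-shaped particles.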
# [9] = system: Human immunodeficiency virus 1; test: Antiviral activity against HIV1 RF infected in human MT2 cells assessed as inhibition of viral p24 antigen production after 4 days by ELISA; assay type: functional, organism-based; settings: Human immunodeficiency virus 1, RF, MT2, 96 h; method in brief: as §1
# [10] = system: Human immunodeficiency virus 1; test: Antiviral activity against primary HIV1 isolate BCF02 infected in human PBMC assessed as inhibition of viral p24 antigen production after 7 days by ELISA; settings: Human immunodeficiency virus 1, isolate BCF02, 168 h
# [11] = Selectivity index, ratio of CC50 for human MT2 cells to IC50 for HIV1 3B infected in human MT2 cells; assay type: functional
# Method in brief: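 IC50: MT-2 cells infected with HIV-1 IIIB (100 TCID50, 0.01 MOI) overnight with graded compound, then medium refreshed with compound; day-4 p24 measured by ELISA. […] Ratio is CC50/IC50.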
# [12] = system: Human immunodeficiency virus 1; test: Antiviral activity against primary HIV1 isolate 92UG024 infected in human PBMC assessed as inhibition of viral p24 antigen production after 7 days by ELISA; settings: Human immunodeficiency virus 1, isolate 92UG024, 168 h
# [13] = system: Human immunodeficiency virus 1; test: Antiviral activity against HIV1 SF2 infected in human MT2 cells assessed as inhibition of viral p24 antigen production after 4 days by ELISA; assay type: functional, organism-based; settings: Human immunodeficiency virus 1, SF2, MT2, 96 h; method in brief: as §1
# [14] = system: Human immunodeficiency virus 1; test: Antiviral activity against primary HIV1 isolate RU570 infected in human PBMC assessed as inhibition of viral p24 antigen production after 7 days by ELISA; settings: Human immunodeficiency virus 1, isolate RU570, 168 h
# [15] = system: Human immunodeficiency virus 1; test: Antiviral activity against HIV1 3B infected in human MT2 cells assessed as inhibition of viral p24 antigen production at 5 uM after 4 days by ELISA; assay type: functional, organism-based
# [16] = system: Human immunodeficiency virus 1; test: Antiviral activity against azidothymidine-resistant HIV1 SF2 infected in human MT2 cells assessed as inhibition of viral p24 antigen production after 4 days by ELISA; assay type: functional, organism-based; settings: Human immunodeficiency virus 1, MT2, 96 h; method in brief: as §1
# [17] = system: Human immunodeficiency virus 1; test: Antiviral activity against primary HIV1 isolate 93IN101 infected in human PBMC assessed as inhibition of viral p24 antigen production after 7 days by ELISA; settings: Human immunodeficiency virus 1, isolate 93IN101, 168 h
# [18] = system: Human immunodeficiency virus 1; test: Antiviral activity against primary HIV1 isolate 93BR020 infected in human PBMC assessed as inhibition of viral p24 antigen production after 7 days by ELISA; settings: Human immunodeficiency virus 1, isolate 93BR020, 168 h
# [19] = system: Human immunodeficiency virus 1; test: Antiviral activity against HIV1 BaL infected in human PBMC assessed as inhibition of viral p24 antigen production after 4 days by ELISA; assay type: functional, organism-based; settings: Human immunodeficiency virus 1, BaL, 96 h
# [20] = system: Human immunodeficiency virus 1; test: Antiviral activity against primary HIV1 isolate 94UG103 infected in human PBMC assessed as inhibition of viral p24 antigen production after 7 days by ELISA; settings: Human immunodeficiency virus 1, isolate 94UG103, 168 h
Compound,CC50 [1] [µM],IC50 [2] [µM],other results
CCOc1ccc(C(=O)N(Cc2cccs2)Cc2cc3cc(C)ccc3[nH]c2=O)cc1,12.7,5,–
Cc1ccc(C(=O)N(Cc2ccco2)Cc2cc3cccc(C)c3[nH]c2=O)cc1,9.2,2.67,–
Cc1ccc2[nH]c(=O)c(CN(Cc3ccco3)C(=O)c3ccc(F)c(Cl)c3)cc2c1,> 23.5,8.2,–
COc1ccc2[nH]c(=O)c(CN(Cc3cccs3)C(=O)c3cccc(C)c3)cc2c1,25,7.9,–
Cc1ccc2cc(CN(Cc3ccco3)C(=O)c3cccc(F)c3)c(=O)[nH]c2c1,> 51.2,12.4,–
c1cc(CN2CCCNCCNCCCNCC2)ccc1CN1CCCNCCNCCCNCC1,–,–,inhibition [3]: Active
Cc1ccc2[nH]c(=O)c(CN(Cc3ccc(Cl)cc3)C(=O)c3cn4cccc(C)c4n3)cc2c1,44.5,9.27,–
Cc1ccc2[nH]c(=O)c(CN(Cc3ccco3)C(=O)c3ccc(F)c(F)c3)cc2c1,> 24.5,4.7,–
Cc1ccc2[nH]c(=O)c(CN(Cc3ccco3)C(=O)c3ccccc3)cc2c1,> 67.1,9.28,–
COc1ccc2nc(O)c(CN(Cc3ccco3)C(=O)c3ccccc3)cc2c1,–,> 25.7,–
Cc1cccc2cc(CN(Cc3ccco3)C(=O)c3ccccc3F)c(=O)[nH]c12,> 64,7.25,–
Cc1ccc2[nH]c(=O)c(CN(Cc3ccco3)C(=O)c3ccc(Cl)c(N4CCCCC4)c3)cc2c1,> 20.4,7.1,–
Cc1ccc2[nH]c(=O)c(CN(Cc3cccs3)C(=O)c3ccccc3)cc2c1,–,> 12.9,–
Cc1ccccc1C(=O)N(Cc1ccco1)Cc1cc2cccc(C)c2[nH]c1=O,> 64.7,4.23,–
Cc1cc(=O)n2c3ccccc3n(C[C@H](O)CN3CCOCC3)c2c1C#N,> 34.1,30,–
Cc1cccc2cc(CN(Cc3ccccc3)C(=O)c3cccc(Cl)c3)c(=O)[nH]c12,> 60,3.59,–
Cc1ccc(CN(Cc2cc3cc(C)ccc3[nH]c2=O)C(=O)c2ccco2)cc1,> 19.8,6.4,–
Cc1ccc2[nH]c(=O)c(CN(Cc3ccco3)C(=O)c3ccc(Cl)c(O)c3)cc2c1,–,> 23.6,–
Cc1ccc2[nH]c(=O)c(CN(Cc3ccco3)C(=O)c3ccc(O)c(Cl)c3)cc2c1,–,> 23.6,–
Cc1ccc2[nH]c(=O)c(CN(Cc3cccs3)C(=O)c3cccs3)cc2c1,> 64,11.8,–
Cc1ccc2[nH]c(=O)c(CN(Cc3ccc4c(c3)OCO4)C(=O)c3ccccc3)cc2c1,> 117,5.8,–
Cc1ccc2[nH]c(=O)c(CN(Cc3ccco3)C(=O)c3ccc(Cl)cc3)cc2c1,–,1.06,IC50 [4]: 1.18 µM; IC50 [5]: 5.46 µM; IC50 [6]: 6.17 µM; IC50 [7]: 2.88 µM; inhibition [8]: Dose-dependent effect; IC50 [9]: 1.64 µM; IC50 [10]: 6.07 µM; Selectivity Index [11]: >60; IC50 [12]: 2.57 µM; IC50 [13]: 2.43 µM; IC50 [14]: 2.84 µM; inhibition [15]: Active; IC50 [16]: 5.77 µM; IC50 [17]: 2.7 µM; IC50 [18]: 4.18 µM; IC50 [19]: 4.22 µM; IC50 [20]: 3.93 µM
Cc1ccc2[nH]c(=O)c(CN(Cc3ccccc3)C(=O)c3ccco3)cc2c1,> 67.1,3.09,–
COc1ccc2[nH]c(=O)c(CN(Cc3cccs3)C(=O)C3CCCCC3)cc2c1,> 48,6.1,–

Compound,CC50 [1] [µM],IC50 [2] [µM],other results
Cc1ccc2cc(CN(Cc3ccco3)C(=O)c3ccccc3)c(=O)[nH]c2c1,–,> 16.8,–
Cc1ccc2[nH]c(=O)c(CN(Cc3ccco3)C(=O)c3ccc(Br)cc3)cc2c1,> 55.4,2.16,–
Cc1ccc2[nH]c(=O)c(CN(Cc3ccco3)C(=O)c3ccc(S(N)(=O)=O)cc3)cc2c1,–,> 22.1,–
Cc1ccc2cc(CN(Cc3ccco3)C(=O)c3ccc(C(C)(C)C)cc3)c(=O)[nH]c2c1,–,> 14.6,–
Cc1ccc2[nH]c(=O)c(CN(Cc3cccs3)C(=O)C3CCCCC3)cc2c1,> 63.4,11.7,–
Cc1ccc2[nH]c(=O)c(CN(Cc3ccco3)C(=O)c3cnn(C)c3)cc2c1,–,> 26.6,–
Cc1ccc2[nH]c(=O)c(CN(Cc3ccco3)C(=O)c3ccc(F)cc3)cc2c1,–,> 25.6,–
COc1ccc2[nH]c(=O)c(CN(Cc3ccco3)C(=O)c3ccc(Br)cc3)cc2c1,–,> 13,–
CCc1ccc2[nH]c(=O)c(CN(Cc3ccco3)C(=O)c3ccccc3)cc2c1,–,> 13.9,–
Cc1ccc2[nH]c(=O)c(CN(CC3CCCO3)C(=O)c3ccc(Cl)cc3)cc2c1 (stereo not given),–,> 38.9,–
Cc1ccc(C(=O)N(Cc2ccco2)Cc2cc3ccc(C)cc3[nH]c2=O)cc1,–,> 16.2,–
COc1ccc2[nH]c(=O)c(CN(Cc3ccco3)C(=O)c3ccc(C)cc3)cc2c1,> 31,7.87,–
Cc1cccc2cc(CN(Cc3ccco3)C(=O)c3ccccc3)c(=O)[nH]c12,> 67.1,4.02,–
Cc1ccc2[nH]c(=O)c(CN(Cc3ccco3)C(=O)c3ccc(Cl)c(Cl)c3)cc2c1,70.7,9.2,–
Cc1ccc2[nH]c(=O)c(CN(Cc3ccco3)C(=O)C(F)(F)F)cc2c1,–,> 27.5,–
CCc1ccc2[nH]c(=O)c(CN(Cc3ccco3)C(=O)c3cccs3)cc2c1,> 127,12.3,–
Cc1ccc2[nH]c(=O)c(CN(Cc3ccco3)C(=O)c3ccc(N(C)C)cc3)cc2c1,–,> 24.1,–
Cc1ccc2[nH]c(=O)c(CN(Cc3ccco3)C(=O)c3cc(Cl)c(O)c(Cl)c3)cc2c1,–,> 21.9,–
Cc1ccc2[nH]c(=O)c(CN(Cc3ccco3)C(=O)c3cccnc3)cc2c1,–,> 16.7,–
COc1ccc(C(=O)N(Cc2ccco2)Cc2cc3cc(C)ccc3[nH]c2=O)cn1,–,> 24.8,–
Cc1ccc2[nH]c(=O)c(CN(Cc3ccco3)C(=O)c3ccc(C#N)cc3)cc2c1,–,> 25.2,–
Cc1ccc2[nH]c(=O)c(CN(Cc3ccco3)C(=O)CN3CCN(C)CC3)cc2c1,–,> 24.5,–
Cc1cccc2cc(CN(Cc3ccco3)C(=O)c3cccs3)c(O)nc12,> 66.1,> 16.5,–
COc1ccc(C(=O)N(Cc2ccco2)Cc2cc3ccc(C)cc3[nH]c2=O)cc1,–,> 15,–
